Reference: ChEMBL document CHEMBL4622973, “Discovery of Potent Small-Molecule SIRT6 Activators: Structure-Activity Relationship and Anti-Pancreatic Ductal Adenocarcinoma Activity” (J Med Chem, 2020)

Tests used:
[1] = target: T1, NAD-dependent protein deacylase sirtuin-6 (Homo sapiens, UniProt Q8N6T7); test: Activation of N-terminal his-tagged human SIRT6 expressed in Escherichia coli M15 [pREP4] assessed as increase in peptide demyristoylation at 20 uM incubated for 120 mins using Ac-EALPKK(Myr)-AMC substrate by FDL assay relative to control
In short: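 Demyristoylation: 1 µM recombinant SIRT6 preincubated with compound for 20 min at 37 °C in 50 mM Tris-HCl pH 8.0, BSA 1 mg/mL, 1 mM DTT, with 10 µM Ac-EALPKK(Myr)-AMC. Started with 1 mM NAD and run 120 min at 37 °C. Developed 120 min at 37 °C with 5 mg/mL trypsin/8 mM nicotinamide. Fluorescence read. Mean ± s.d., triplicate wells, three independent experiments.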

[2] = target: T1, NAD-dependent protein deacylase sirtuin-6; test: Activation of N-terminal his-tagged human SIRT6 expressed in Escherichia coli M15 [pREP4] assessed as increase in peptide demyristoylation incubated for 120 mins using Ac-EALPKK(Myr)-AMC substrate by FDL assay relative to control
In short: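 Demyristoylation: 1 µM recombinant SIRT6 preincubated with compound for 20 min at 37 °C in 50 mM Tris-HCl pH 8.0, BSA 1 mg/mL, 1 mM DTT, with 10 µM Ac-EALPKK(Myr)-AMC. Fluorescence read. Mean ± s.d., triplicate wells, three independent experiments.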

T1 sequence (Q8N6T7 whole entry): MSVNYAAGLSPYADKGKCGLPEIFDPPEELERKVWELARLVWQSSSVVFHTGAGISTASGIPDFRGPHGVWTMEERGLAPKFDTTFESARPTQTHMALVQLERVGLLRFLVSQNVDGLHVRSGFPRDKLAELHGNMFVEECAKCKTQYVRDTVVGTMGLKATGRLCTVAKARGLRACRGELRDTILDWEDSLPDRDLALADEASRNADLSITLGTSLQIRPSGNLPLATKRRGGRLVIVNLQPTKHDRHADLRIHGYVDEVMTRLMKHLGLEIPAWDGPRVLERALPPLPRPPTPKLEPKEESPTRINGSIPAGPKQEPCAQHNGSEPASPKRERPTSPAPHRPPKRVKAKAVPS

Row | SMILES | Activity [1] [%] | EC1.5 [2] [µM]
1 | COc1ccc(-c2cc(C(=O)N3CCN(C)CC3)c3ccccc3n2)cc1OC | 105 | 
2 | COc1ccc(-c2cc(C(=O)Nc3cc(S(N)(=O)=O)ccc3C)c3ccccc3n2)cc1OC | 95.5 | 
3 | COc1ccc(NC(=O)c2cc(-c3ccc(OC)c(OC)c3)nc3ccccc23)c([N+](=O)[O-])c1 | 87.2 | 
4 | COc1ccc(-c2cc(C(=O)Nc3ccc(F)c(F)c3)c3ccccc3n2)cc1OC | 101 | 
5 | O=C(NCc1ccc(F)cc1)c1cc(-c2cc3ccccc3o2)nc2ccccc12 | 482 | 2.19
6 | COc1ccc(-c2cc(C(=O)NCc3ccc(F)cc3)c3ccccc3n2)cc1OC | 168 | 19.5
7 | COc1ccc(-c2cc(C(=O)Nc3sc(C)c(C)c3C#N)c3ccccc3n2)cc1OC | 95.1 | 
8 | COc1ccc(-c2cc(C(=O)NCc3ccc(Cl)c(Cl)c3)c3ccccc3n2)cc1OC | 260 | 8.14
9 | Cc1ccc(CNC(=O)c2cc(-c3cc4ccccc4o3)nc3ccccc23)cc1 | 208 | 14.5
10 | COc1ccc(-c2cc(C(=O)Nc3cc(C(C)C)ccc3C)c3ccccc3n2)cc1OC | 131 | 
11 | CCCNC(=O)c1cc(-c2ccc(OC)c(OC)c2)nc2ccccc12 | 99 | 
12 | CCOc1ccccc1NC(=O)c1cc(-c2ccc(OC)c(OC)c2)nc2ccccc12 | 95.2 | 
13 | COc1ccc(-c2cc(C(=O)Nc3ccc(F)cc3)c3ccccc3n2)cc1OC | 104 | 
14 | CCOc1ccc(NC(=O)c2cc(-c3ccc(OC)c(OC)c3)nc3ccccc23)cc1 | 166 | 10.3
15 | COc1ccc(-c2cc(C(=O)NC(c3ccccc3)c3ccccc3)c3ccccc3n2)cc1OC | 276 | 5.97
16 | COc1ccc(-c2cc(C(=O)Nc3ccc(F)cc3[N+](=O)[O-])c3ccccc3n2)cc1OC | 65.7 | 
17 | COC(=O)c1c(NC(=O)c2cc(-c3ccc(OC)c(OC)c3)nc3ccccc23)sc2c1CCCC2 | 95.2 | 
18 | COc1cc(NC(=O)c2cc(-c3ccc(OC)c(OC)c3)nc3ccccc23)cc(OC)c1 | 103 | 
19 | COc1ccc(-c2cc(C(=O)Nc3cccc(Cl)c3)c3ccccc3n2)cc1OC | 104 | 
20 | COC(=O)c1c(-c2ccc(C)cc2)csc1NC(=O)c1cc(-c2ccc(OC)c(OC)c2)nc2ccccc12 | 82.9 | 
21 | COc1ccc(-c2cc(C(=O)Nc3ccc(S(N)(=O)=O)cc3)c3ccccc3n2)cc1OC | 131 | 
22 | COc1ccc(-c2cc(C(=O)Nc3ccc(C(C)(C)C)cc3)c3ccccc3n2)cc1OC | 124 | 
23 | COC(=O)[C@H]1C2CCC(CC2)[C@@H]1NC(=O)c1cc(-c2ccc(OC)c(OC)c2)nc2ccccc12 | 128 | 
24 | COc1ccc(-c2cc(C(=O)Nc3ccc(F)c([N+](=O)[O-])c3)c3ccccc3n2)cc1OC | 96.9 | 
25 | COc1ccc(-c2cc(C(=O)Nc3c(C)cc(C)cc3C)c3ccccc3n2)cc1OC | 284 | 4.77
26 | COc1ccc(-c2cc(C(=O)Nc3nc4ccc(S(C)(=O)=O)cc4s3)c3ccccc3n2)cc1OC | 83.4 | 
27 | COc1ccc(-c2cc(C(=O)Nc3cc(O)c(C(C)(C)C)cc3C(C)(C)C)c3ccccc3n2)cc1OC | 88.6 | 
28 | COC(=O)c1c(NC(=O)c2cc(-c3ccc(OC)c(OC)c3)nc3ccccc23)sc(C)c1C | 101 | 

Row | SMILES | Activity [1] [%] | EC1.5 [2] [µM]
29 | O=C(Nc1cccc2ccccc12)c1cc(-c2cc3ccccc3o2)nc2ccccc12 | 119 | 
30 | O=C(Nc1ccc(Oc2ccccc2)cc1)c1cc(-c2cc3ccccc3o2)nc2ccccc12 | 118 | 
31 | COc1ccc(-c2cc(C(=O)NC3CCCC3)c3ccccc3n2)cc1OC | 124 | 
32 | CCOc1ccc(NC(=O)c2cc(-c3cc4ccccc4o3)nc3ccccc23)cc1 | 109 | 
33 | COc1ccc(-c2cc(C(=O)Nc3ccc4ccccc4c3)c3ccccc3n2)cc1OC | 139 | 
34 | O=C(NC(c1ccccc1)c1ccccn1)c1cc(-c2cc3ccccc3o2)nc2ccccc12 (stereo not drawn) | 321 | 7.59
35 | COc1ccc(-c2cc(C(=O)Nc3cc(C(F)(F)F)cc(C(F)(F)F)c3)c3ccccc3n2)cc1OC | 250 | 6.38
36 | COc1ccc(-c2cc(C(=O)Nc3cccc(Cl)c3Cl)c3ccccc3n2)cc1OC | 224 | 5.97
37 | COc1ccc(-c2cc(C(=O)Nc3nc(-c4ccc(Cl)cc4)cs3)c3ccccc3n2)cc1OC | 91 | 
38 | COc1ccc(-c2cc(C(=O)Nc3cccc4ccccc34)c3ccccc3n2)cc1OC | 327 | 7.44
39 | Cc1cc(C)c(NC(=O)c2cc(-c3cc4ccccc4o3)nc3ccccc23)c(C)c1 | 315 | 3.71
40 | COc1ccc(-c2cc(C(=O)Nc3ccc(C)cc3)c3ccccc3n2)cc1OC | 98.3 | 
41 | CCN(CC)c1ccc(NC(=O)c2cc(-c3ccc(OC)c(OC)c3)nc3ccccc23)cc1 | 83.3 | 
42 | COc1ccc(-c2cc(C(=O)Nc3ccc(Oc4ccccc4)cc3)c3ccccc3n2)cc1OC | 239 | 6.47
43 | COc1ccc(-c2cc(C(=O)NC34CC5CC(CC(O)(C5)C3)C4)c3ccccc3n2)cc1OC | 86.1 | 
44 | O=C(Nc1ccc(Cl)c(Cl)c1)c1cc(-c2cc3ccccc3o2)nc2ccccc12 | 109 | 
45 | COc1ccc(-c2cc(C(=O)NCc3ccccc3)c3ccccc3n2)cc1OC | 107 | 
46 | COc1cc([N+](=O)[O-])ccc1NC(=O)c1cc(-c2ccc(OC)c(OC)c2)nc2ccccc12 | 101 | 
47 | O=C(NCc1ccc(Cl)c(Cl)c1)c1cc(-c2cc3ccccc3o2)nc2ccccc12 | 314 | 5.91
48 | CCOC(=O)c1sc(NC(=O)c2cc(-c3ccc(OC)c(OC)c3)nc3ccccc23)nc1C | 90.3 | 
49 | COc1ccc(-c2cc(C(=O)Nc3ccccc3Br)c3ccccc3n2)cc1OC | 128 | 
50 | COc1ccc(-c2cc(C(=O)Nc3ccccc3F)c3ccccc3n2)cc1OC | 92.4 | 
51 | COc1ccc(-c2cc(C(=O)Nc3cccc(F)c3)c3ccccc3n2)cc1OC | 142 | 
52 | CCOC(=O)c1ccccc1NC(=O)c1cc(-c2ccc(OC)c(OC)c2)nc2ccccc12 | 118 | 
53 | COc1cccc(NC(=O)c2cc(-c3ccc(OC)c(OC)c3)nc3ccccc23)c1 | 115 | 
54 | COc1ccc(-c2cc(C(=O)Nc3ccc(F)c(Cl)c3)c3ccccc3n2)cc1OC | 108 | 
55 | COc1ccc(-c2cc(C(=O)Nc3ccc(Cl)cc3)c3ccccc3n2)cc1OC | 98.7 | 

The next lines start with the values.

Row | Activity [1] [%] | EC1.5 [2] [µM] | SMILES
56 | 105 |  | COc1ccc(-c2cc(C(=O)Nc3ccccc3Cl)c3ccccc3n2)cc1OC
57 | 205 | 9.01 | Cc1c(Cl)cccc1NC(=O)c1cc(-c2cc3ccccc3o2)nc2ccccc12
58 | 142 |  | COc1ccc(-c2cc(C(=O)Nc3ccc(C(F)(F)F)cc3)c3ccccc3n2)cc1OC
59 | 349 | 3.47 | Cc1ccc(C)c(NC(=O)c2cc(-c3cc4ccccc4o3)nc3ccccc23)c1
60 | 287 | 4.96 | O=C(Nc1ccc(C(F)(F)F)cc1Cl)c1cc(-c2cc3ccccc3o2)nc2ccccc12
61 | 313 | 5.61 | COc1ccc(-c2cc(C(=O)Nc3cc(C)ccc3C)c3ccccc3n2)cc1OC
62 | 184 | 18.6 | Cc1ccc(-c2cc(C(=O)Nc3cc(C(F)(F)F)ccc3Cl)c3ccccc3n2)o1
63 | 365 | 2.84 | COc1ccc(-c2cc(C(=O)Nc3cc(C(F)(F)F)ccc3Cl)c3ccccc3n2)cc1OC
64 | 82.4 |  | O=C(Nc1cc(C(F)(F)F)ccc1Cl)c1cc(C2CCCCC2)nc2ccccc12
65 | 76.4 |  | O=C(Nc1cc(C(F)(F)F)ccc1Cl)c1cc(C2CCCC2)nc2ccccc12
66 | 181 | 7.53 | COc1ccc(-c2cc(C(=O)Nc3ccc(C(F)(F)F)cc3Cl)c3ccccc3n2)cc1OC
67 | 321 | 5.96 | COc1cccc2cc(-c3cc(C(=O)Nc4cc(C(F)(F)F)ccc4Cl)c4ccccc4n3)oc12
68 | 92.3 |  | Cc1ccc(-c2cc(C(=O)Nc3cc(C(F)(F)F)ccc3Cl)c3ccccc3n2)c(C)c1
69 | 141 |  | Cc1ccc(-c2cc(C(=O)Nc3cc(C(F)(F)F)ccc3Cl)c3ccccc3n2)s1
70 | 163 | 20.7 | COc1ccc(-c2cc(C(=O)Nc3cc(C(F)(F)F)ccc3Cl)c3ccccc3n2)cc1
71 | 159 | 29.4 | O=C(Nc1cc(C(F)(F)F)ccc1Cl)c1cc(-c2ccc3c(c2)OCCO3)nc2ccccc12
72 | 762 | 0.85 | O=C(Nc1cc(C(F)(F)F)ccc1Cl)c1cc(-c2cc3ccccc3o2)nc2ccccc12
73 | 228 | 14.9 | O=C(Nc1cc(C(F)(F)F)ccc1Cl)c1cc(-c2ccc3c(c2)OCO3)nc2ccccc12
74 | 91.2 |  | COc1ccc(-c2cc(C(=O)Nc3cc(C(F)(F)F)ccc3Cl)c3ccccc3n2)cc1F
75 | 117 |  | COc1ccc(-c2cc(C(=O)Nc3ccc(C)c(Cl)c3)c3ccccc3n2)cc1OC
76 | 141 |  | O=C(Nc1cc(C(F)(F)F)ccc1Cl)c1cc(-c2ccco2)nc2ccccc12
77 | 85.6 |  | O=C(Nc1cc(C(F)(F)F)ccc1Cl)c1cc(-c2cccnc2)nc2ccccc12
78 | 109 |  | Cc1ccc(-c2cc(C(=O)Nc3cc(C(F)(F)F)ccc3Cl)c3ccccc3n2)cc1
79 | 199 | 19 | COc1ccc(-c2cc(C(=O)Nc3cccc(Cl)c3C)c3ccccc3n2)cc1OC
80 | 130 |  | O=C(Nc1cc(C(F)(F)F)ccc1Cl)c1cc(-c2cccs2)nc2ccccc12
81 | 98.2 |  | COc1ccc(-c2cc(C(=O)Nc3cc([N+](=O)[O-])ccc3Cl)c3ccccc3n2)cc1OC
